Series [1] deals with L6. Kind of series: Cytotoxicity against rat L6 cells after 72 hrs by Alamar blue assay. In kind it is cell-based. To be noted: l6, 72 h. The gist of the method: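 4 × 10^4 L6 cells per well in RPMI 1640 with 10% FBS and L-glutamine, exposed 72 h to seven 3-fold dilutions (90–0.12 µg/mL). Resazurin (Alamar Blue) added for 2 h, fluorescence read at ex 536/em 588 nm.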
(In general: The colour change of resazurin is a common sign of viable cells or microbes.)

For series [2], the system named is Trypanosoma brucei rhodesiense. As to the kind of experiment: Trypanocidal activity against Trypanosoma brucei rhodesiense STIB 900 after 72 hrs. In kind it is functional, organism-based. The conditions noted are these: STIB 900, 72 h. An outline of the steps: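 Bloodstream forms (10^4 per well) in MEM with 25 mM HEPES, extra glucose, non-essential amino acids, 2-mercaptoethanol, pyruvate and 15% heat-inactivated horse serum; seven 3-fold dilutions from 90 to 0.12 µg/mL, 72 h at 37 °C, 5% CO2. Resazurin added for 2–4 h, fluorescence at ex 536/em 588 nm; melarsoprol as standard.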

Series [3] concerns Leishmania donovani. Kind of series: Antileishmanial activity against Leishmania donovani (MHOM/ET/67/L82) amastigotes after 72 hrs. The conditions noted are these: MHOM/ET/67/L82, 72 h. In kind it is functional, organism-based.
Series [4] concerns Plasmodium falciparum. Kind of series: Antimalarial activity against chloroquine and pyrimethamine-resistant Plasmodium falciparum K1 assessed as inhibition of [3H]hypoxanthine incorporation after 48 hrs by scintillation counting. It is filed as functional, organism-based. The gist of the method: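 K1 strain (chloroquine- and pyrimethamine-resistant) cultured in RPMI 1640 with 5% Albumax II, 0.2% w/v glucose, 0.03% L-glutamine. Two-fold dilution series from DMSO stocks, final DMSO ≤0.25%. 48 h at 37 °C, then 0.1 µCi [3H]-hypoxanthine added and incubated 24 h more. Freeze-stopped at -80 °C, harvested onto glass fiber filters, scintillation counted. IC50 calculated. Chloroquine as standard.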

Series [5] deals with T1, 3-oxoacyl-acyl-carrier protein reductase (Plasmodium falciparum) (UniProt Q965D6).
T1 sequence (whole entry): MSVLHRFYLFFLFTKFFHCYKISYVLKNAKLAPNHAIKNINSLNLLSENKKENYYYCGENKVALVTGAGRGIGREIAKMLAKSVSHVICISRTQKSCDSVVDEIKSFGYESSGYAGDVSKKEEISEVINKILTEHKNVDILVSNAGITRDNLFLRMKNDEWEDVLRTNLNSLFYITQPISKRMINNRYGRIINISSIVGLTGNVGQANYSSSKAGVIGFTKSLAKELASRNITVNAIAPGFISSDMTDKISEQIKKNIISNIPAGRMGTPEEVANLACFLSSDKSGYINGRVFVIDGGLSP
Kind of series: Inhibition of Plasmodium falciparum recombinant FabG at 20 ug/mL by spectrophotometric analysis.

Series [6] is described as follows: Inhibition of Plasmodium falciparum recombinant FabI at 20 ug/mL by spectrophotometric analysis.
In series [7] the target is T2, Fatty acid synthase (Plasmodium falciparum) (UniProt Q965D7).
T2 sequence (whole entry): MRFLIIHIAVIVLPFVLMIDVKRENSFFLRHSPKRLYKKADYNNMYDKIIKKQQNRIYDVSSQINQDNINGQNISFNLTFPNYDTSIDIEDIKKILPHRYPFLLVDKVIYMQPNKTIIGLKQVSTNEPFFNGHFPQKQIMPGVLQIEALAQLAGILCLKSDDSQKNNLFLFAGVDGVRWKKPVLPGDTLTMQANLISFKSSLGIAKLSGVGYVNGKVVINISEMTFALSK
As to the kind of experiment: Inhibition of Plasmodium falciparum recombinant FabZ at 20 ug/mL by spectrophotometric analysis.

Series [8] relates to Trypanosoma cruzi. Kind of series: Trypanocidal activity against trypomastigote form of Trypanosoma cruzi Tulahuen infected in rat L6 cells after 96 hrs. To be noted: L6, 96 h. In kind it is functional, organism-based. An outline of the steps: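 L6 cells seeded at 2000 per well in RPMI 1640 with 10% FBS, 2 mM L-glutamine; after 24 h, 5000 trypomastigotes of the LacZ-expressing C2C4 line added. After 48 h, medium replaced with seven 3-fold dilutions (90–0.12 µg/mL) for 96 h.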

Calls of active or inactive are those of the source. No cut-off for these calls is given here.

Broadly, the IC50 is the concentration at which inhibition is half-maximal.

Molecule `COC(=O)[C@H]1O[C@@H](O[C@H]2CC[C@@]3(C)[C@@H](CC[C@H]4[C@H]5C(=O)C(O)=C([C@H](C)CC(=O)CC(C)C)[C@@]5(C)CC[C@@H]43)C2)[C@H](O[C@@H]2O[C@H](CO)[C@@H](O)[C@H](O)[C@H]2O)[C@@H](O)[C@@H]1O` [METHYL ESTER PANDAROSIDE C] returned an Activity in series [1] of over 120 µM. Also, the IC50 was 61.4 µM in series [2], 44.2 µM in series [3], over 25 µM in series [4] and 100 µM in series [8]. For the same molecule, the outcome in series [5], in series [6] and in series [7] was inactive.

Consider `CC(C)[C@@H](C)C(=O)C[C@@H](C)C1=C(O)C(=O)[C@@H]2C3=C(CC[C@]12C)[C@@]1(C)CC[C@H](O[C@@H]2O[C@H](C(=O)O)[C@@H](O)[C@H](O[C@@H]4OC[C@@H](O)[C@H](O)[C@H]4O)[C@H]2O)C[C@@H]1CC3` [PANDAROSIDE F], for which the Activity in series [1] worked out at 10.8 µM. The IC50 stood at 2.4 µM in series [2], 4.3 µM in series [3], 5.7 µM in series [4] and 20.3 µM in series [8]. For the same molecule, the outcome in series [5], in series [6] and in series [7] was inactive.

`CC[C@@H](C(=O)C[C@@H](C)C1=C(O)C(=O)[C@@H]2[C@@H]3CC[C@H]4C[C@@H](O[C@@H]5O[C@H](C(=O)OC)[C@@H](O)[C@H](O[C@@H]6OC[C@@H](O)[C@H](O)[C@H]6O)[C@H]5O)CC[C@]4(C)[C@H]3CC[C@]12C)C(C)C` [METHYL ESTER PANDAROSIDE H] registered an Activity in series [1] of 43.3 µM. Moreover, the IC50 was found to be 19.9 µM in series [2], 16.5 µM in series [3], 10.2 µM in series [4] and 36.1 µM in series [8]. Besides, the result in series [5], in series [6] and in series [7] was inactive.

`CC(C)CC(=O)C[C@@H](C)C1=C(O)C(=O)[C@@H]2[C@@H]3CC[C@H]4C[C@@H](O[C@@H]5O[C@H](C(=O)O)[C@@H](O)[C@H](O)[C@H]5O)CC[C@]4(C)[C@H]3CC[C@]12C` [PANDAROSIDE D] registered an Activity in series [1] of 96.6 µM. The IC50 in series [2] was 15.3 µM; in series [3] it was 31 µM; in series [4], 13.5 µM; in series [8], 80.8 µM. In addition, the outcome in series [5], in series [6] and in series [7] was inactive.

For the molecule `CC[C@@H](C(=O)C[C@@H](C)C1=C(O)C(=O)[C@@H]2C3=CC[C@H]4C[C@@H](O[C@@H]5O[C@H](C(=O)O)[C@@H](O)[C@H](O[C@@H]6OC[C@@H](O)[C@H](O)[C@H]6O)[C@H]5O)CC[C@]4(C)[C@H]3CC[C@]12C)C(C)C` [PANDAROSIDE G], the Activity in series [1] turned out to be 5.4 µM. In addition, the IC50 was found to be 0.8 µM in series [2], 1.3 µM in series [3], 2.5 µM in series [4] and 9.7 µM in series [8]. The result in series [5], in series [6] and in series [7] was inactive.

In series [1], `CC[C@@H](C(=O)C[C@@H](C)C1=C(O)C(=O)[C@@H]2[C@@H]3CC[C@H]4C[C@@H](O[C@@H]5O[C@H](C(=O)OC)[C@@H](O[C@H]6O[C@H](C)[C@@H](O)[C@H](O)[C@@H]6O)[C@H](O)[C@H]5O)CC[C@]4(C)[C@H]3CC[C@]12C)C(C)C` [METHYL ESTER PANDAROSIDE I] came in with an Activity of 59.6 µM. Moreover, the IC50 in series [2] stood at 27.2 µM; in series [3] it was 28.7 µM; in series [4] it was 13 µM; in series [8], 21.7 µM. For the same molecule, the outcome in series [5], in series [6] and in series [7] was inactive.

Consider `O=C(Cn1ccnc1[N+](=O)[O-])NCc1ccccc1` [BENZNIDAZOLE], for which, in series [8], the IC50 was found to be 2.64 µM.

For `COC(=O)[C@H]1O[C@@H](O[C@H]2CC[C@@]3(C)[C@@H](CC[C@H]4[C@H]5C(=O)C(O)=C([C@H](C)CC(=O)CC(C)C)[C@@]5(C)CC[C@@H]43)C2)[C@H](O)[C@@H](O)[C@@H]1O` [METHYL ESTER PANDAROSIDE D], in series [1], the Activity came out at 106 µM. Moreover, the IC50 came to 40.4 µM in series [2], 13.7 µM in series [3], 5.1 µM in series [4] and 21.6 µM in series [8]. The result in series [5], in series [6] and in series [7] was inactive.

On to `COc1cc([C@@H]2c3cc4c(cc3[C@H](O)[C@H]3COC(=O)[C@H]23)OCO4)cc(OC)c1OC` [PODOFILOX], for which the Activity in series [1] was 0.012 µM.

With `CC[C@@H](C(=O)C[C@@H](C)C1=C(O)C(=O)[C@@H]2[C@@H]3CC[C@H]4C[C@@H](O[C@@H]5O[C@H](C(=O)O)[C@@H](O)[C@H](O)[C@H]5O)CC[C@]4(C)[C@H]3CC[C@]12C)C(C)C`, the outcome in series [5], in series [6] and in series [7] was inactive.

Molecule `CC[C@@H](C(=O)C[C@@H](C)C1=C(O)C(=O)[C@@H]2[C@@H]3CC[C@H]4C[C@@H](O[C@@H]5O[C@H](C(=O)O)[C@@H](O)[C@H](O)[C@H]5O[C@@H]5O[C@H](CO)[C@@H](O)[C@H](O)[C@H]5O)CC[C@]4(C)[C@H]3CC[C@]12C)C(C)C` [PANDAROSIDE A] returned an Activity in series [1] of 48.9 µM. The IC50 was found to be 9.1 µM in series [2], 19.7 µM in series [3], 17.6 µM in series [4] and 52.2 µM in series [8]. The result in series [5], in series [6] and in series [7] was inactive.

Molecule `CC[C@@H](C(=O)C[C@@H](C)C1=C(O)C(=O)[C@@H]2[C@@H]3CC[C@H]4C[C@@H](O[C@@H]5O[C@H](C(=O)O)[C@@H](O)[C@H](O[C@@H]6OC[C@@H](O)[C@H](O)[C@H]6O)[C@H]5O)CC[C@]4(C)[C@H]3CC[C@]12C)C(C)C` [PANDAROSIDE H] yielded an Activity in series [1] of over 120 µM. Also, the IC50 is 68.4 µM in series [2], 46.7 µM in series [3], 22.8 µM in series [4] and over 120 µM in series [8]. The result in series [5], in series [6] and in series [7] was inactive.

As to `COC(=O)[C@H]1O[C@@H](O[C@H]2CC[C@]3(C)C4=C(CC[C@H]3C2)[C@H]2C(=O)C(O)=C([C@H](C)CC(=O)[C@H](C)C(C)C)[C@@]2(C)CC4)[C@H](O)[C@@H](O[C@@H]2OC[C@@H](O)[C@H](O)[C@H]2O)[C@@H]1O` [METHYL ESTER PANDAROSIDE F], in series [1], the Activity was 42.1 µM. For the same molecule, the half-inhibitory concentration (IC50) in series [2] is 54.4 µM; in series [3], 26.8 µM; in series [4] it was 9.9 µM; in series [8] it was 25.1 µM. The outcome in series [5], in series [6] and in series [7] was inactive.

`CC[C@@H](C(=O)C[C@@H](C)C1=C(O)C(=O)[C@@H]2[C@@H]3CC[C@H]4C[C@@H](O[C@@H]5O[C@H](C(=O)O)[C@@H](O[C@H]6O[C@H](C)[C@@H](O)[C@H](O)[C@@H]6O)[C@H](O)[C@H]5O)CC[C@]4(C)[C@H]3CC[C@]12C)C(C)C` [PANDAROSIDE I] came in with an Activity in series [1] of over 120 µM. The half-maximal inhibitory concentration (IC50) was 19.2 µM in series [2], 36 µM in series [3], over 25 µM in series [4] and 70.8 µM in series [8]. Moreover, the result in series [5], in series [6] and in series [7] was inactive.

These data come from ChEMBL document CHEMBL1212832, “Antiprotozoal steroidal saponins from the marine sponge Pandaros acanthifolium” (J Nat Prod, 2010).
